# Test results as given in ChEMBL document CHEMBL1770087, “Novel 3-chlorooxazolidin-2-ones as antimicrobial agents” (Bioorg Med Chem Lett, 2011).
# What was measured:
# [1] = Therapeutic index, ratio of CT50 for mouse L929 cells to Escherichia coli ATCC 25922; format: cell-based; settings: pooled result: one value given for 2 cell lines, strains, targets or settings, read-out: TI
# [2] = Cytotoxicity against mouse L929 cells after 1 hr at pH 7 by Dojindo cell proliferation assay; format: cell-based
# How it was run: (§1)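 L929 mouse fibroblasts exposed to test article for 1 h in test solution at pH 7, or at pH 4 where flagged. Compound then removed and cells incubated overnight. Viability read with Dojindo cell proliferation assay; CT50 reported in mM.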
# [3] = Therapeutic index, ratio of CT50 for mouse L929 cells to Candida albicans ATCC 10231; format: cell-based; settings: read-out: TI
# How it was run: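 Antifungal index is the L929 CT50 (1 h exposure, overnight recovery, Dojindo viability) divided by the MFC against C. albicans. MFC is from a modified CLSI M26-A method: phosphate-buffered saline pH 7 in place of Mueller–Hinton broth, 1 h compound residence.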
# [4] = system: Escherichia coli; test: Antibacterial activity against Escherichia coli ATCC 25922 at pH 7 by CLSI M26A method; format: functional
# How it was run: (§2)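 Modified CLSI M26-A bactericidal method in which phosphate-buffered saline (pH 7) replaced Mueller–Hinton broth and compound contact was cut to 1 h. The read-out was the minimum bactericidal concentration (MBC).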
# [5] = system: Staphylococcus aureus; test: Antibacterial activity against Staphylococcus aureus ATCC 29213 at pH 7 by CLSI M26A method; format: functional; how it was run: as §2
# [6] = system: Candida albicans; test: Antifungal activity against Candida albicans ATCC 10231 at pH 7 by CLSI M26A method; format: functional
# How it was run: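 Modified CLSI M26-A method with phosphate-buffered saline (pH 7) in place of Mueller–Hinton broth and compound contact shortened to 1 h. The read-out was the minimum fungicidal concentration (MFC).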
# [7] = Cytotoxicity against mouse L929 cells after 1 hr at pH 4 by Dojindo cell proliferation assay; format: cell-based; how it was run: as §1
Structure (SMILES),selectivity ratio [1],CC50 at 1 h [2],selectivity ratio [3],MBC [4],MBC [5],MFC [6],CC50 at 1 h [7]
CC1(C)COC(=O)N1Cl,5.2,70 µM,0.02,1 µg/mL,4 µg/mL,512 µg/mL,–
CC1(CS(=O)(=O)[O-])COC(=O)N1Cl.[Na+] (configuration not stated),1.4,800 µM,0.25,256 µg/mL,128 µg/mL,1020 µg/mL,–
CC1(CS(=O)(=O)CCS(=O)(=O)[O-])COC(=O)N1Cl.[Na+] (configuration not stated),8.5,600 µM,1.5,16 µg/mL,32 µg/mL,128 µg/mL,–
CC1(CS(=O)(=O)CCCC(=O)O)COC(=O)N1Cl (configuration not stated),14,520 µM,–,16 µg/mL,8 µg/mL,> 1020 µg/mL,–
CC1(C[N+](C)(C)C)COC(=O)N1Cl.[Cl-] (configuration not stated),–,–,–,2 µg/mL,4 µg/mL,16 µg/mL,–
CC[N+](C)(C)CC1(C)COC(=O)N1Cl.[Cl-] (configuration not stated),78,–,28,2 µg/mL,4 µg/mL,8 µg/mL,860 µM
CCC[N+](C)(C)CC1(C)COC(=O)N1Cl.[Cl-] (configuration not stated),122,–,31,2 µg/mL,2 µg/mL,8 µg/mL,900 µM
CC1(C[N+]2(C)CCCC2)COC(=O)N1Cl.[Cl-] (configuration not stated),76,–,19,4 µg/mL,4 µg/mL,16 µg/mL,1130 µM
CC1(C)C(CS(=O)(=O)[O-])OC(=O)N1Cl.[Na+] (configuration not stated),2.9,4300 µM,1,256 µg/mL,512 µg/mL,1020 µg/mL,–
CC1(C)C(C[N+](C)(C)C)OC(=O)N1Cl.[Cl-] (configuration not stated),7.6,690 µM,2.7,16 µg/mL,32 µg/mL,64 µg/mL,–
C[N+]1(C)CCC2(CC1)CN(Cl)C(=O)O2.[Cl-],7.9,–,0.7,16 µg/mL,32 µg/mL,256 µg/mL,700 µM
